Experimental data from different studies.
Protocols differ between the studies behind these lines.
Target: Serine/threonine-protein kinase PAK 3 (PAK3, Homo sapiens, UniProt O75914)

Nc1ncnc2occ(-c3ccc(NC(=O)Nc4cc(C(F)(F)F)ccc4F)cc3)c12
remaining signal (cell-free assay; inhibitor; 20 µM): 14%

COc1cc2c(Nc3ccc(Br)cc3F)ncnc2cc1OCC1CCN(C)CC1
remaining signal (cell-free assay; 0.5 µM): 103%

COc1cc(Cl)c(C(=O)N[C@@H](CN[C@H]2CC[C@@H](N)CC2)Cc2ccc(C#N)cc2)cc1-c1ccc(CN[C@H](C)c2ccc(C)cc2)o1
remaining activity (enzyme activity; inhibitor; 1 µM): 101%

O=C(Nc1cnn(-c2csc(C(=O)NC3COC3)c2)c1)Nc1ccccc1Cl
remaining activity (enzyme activity; inhibitor; 5 µM): 97.4%

COc1cc2ncnc(Nc3ccc(Oc4ccccc4)c(C)c3C)c2cc1OC
inhibition (enzyme activity; inhibitor; 1 µM): 10%

COc1cc(-c2cn(C3CCc4ccccc4N(CC(F)(F)F)C3=O)nn2)ccc1-n1ccc(C)n1 (stereo not shown)
remaining binding (cell-free assay; competition with immobilised ligand; 1 µM): 100%

C[S+]([O-])c1ccc(-c2nc(-c3ccncc3)c(-c3ccc(F)cc3)[nH]2)cc1 (stereo not shown)
remaining signal (cell-free assay; 0.5 µM): 102%

CC(C)(O)[C@H]1CC[C@H](Nc2ccc3ncc(-c4cccc(C(F)(F)F)c4)n3n2)CC1
remaining activity (enzyme activity; inhibitor; 1 µM): 94.2%

N[C@H]1CCN(c2nccc(-c3cnn4ncccc34)n2)C1
remaining binding (binding; 1 µM): 100%

O=C(N[C@H]1CCCCC/C=C\C2C[C@@]2(C(=O)O)NC(=O)[C@@H]2C[C@@H](Oc3ccncc3)CN2C1=O)OC1CCCC1 (stereo partly shown)
remaining binding (binding; competition with immobilised ligand; 1 µM): 88%

CNC(=O)c1cc(Oc2ccc(NC(=O)Nc3ccc(Cl)c(C(F)(F)F)c3)cc2)ccn1
inhibition (enzyme activity; inhibitor; 10 µM): 74%

CNC(=O)Nc1ccc2c(c1)CC[C@@]21OC(=O)N(CC(=O)N(Cc2ccc(F)cc2)[C@@H](C)C(F)(F)F)C1=O
remaining binding (cell-free assay; competition with immobilised ligand; 1 µM): 91%

CCCS(=O)(=O)Nc1ccc(F)c(C(=O)c2c[nH]c3ncc(-c4ccc(Cl)cc4)cc23)c1F
inhibition (enzyme activity; inhibitor; 1 µM): < 20%

O=C(Nc1cccnn1)N1CC(C/C=C/c2cncc(Oc3ccc(C(F)(F)F)cn3)n2)C1
remaining binding (cell-free assay; competition with immobilised ligand; 1 µM): 100%

Cc1ccc(Nc2nccc(N(C)c3ccc4c(C)n(C)nc4c3)n2)cc1S(N)(=O)=O
inhibition (enzyme activity; inhibitor; 0.3 µM): 29%

O=C(O)c1cc(-c2ccc(C3CCNCC3)cc2)c2ccc(-c3ccc(C(F)(F)F)cc3)cc2c1
remaining binding (cell-free assay; competition with immobilised ligand; 1 µM): 100%

Clc1ccc(Nc2nnc(Cc3ccncc3)c3ccccc23)cc1
remaining signal (cell-free assay; 0.5 µM): 107%

Cc1nc(C2CCN(C(=O)c3ccc(OC(F)(F)F)cc3N)CC2)c2ncc(N3CCN(C)CC3)cc2n1
remaining binding (cell-free assay; competition with immobilised ligand; 1 µM): 100%

O=C1NC(=O)c2cc(Nc3ccc(F)cc3)c(Nc3ccc(F)cc3)cc21
remaining signal (cell-free assay; 0.5 µM): 99.4%
